According to ChEMBL document CHEMBL1165950, “Design and synthesis of new potent anticancer pyrazoles with high FLT3 kinase inhibitory selectivity” (Bioorg Med Chem, 2010):

Tests used:
Assay type in all cases: functional
Settings in all cases: read-out: Activity
ACHN = assay: Cytotoxicity against human ACHN cells assessed as cell growth at 10 uM
Summary of the method: (§1)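 Single-dose NCI-60 screen at 10 µM. Cells were grown in RPMI 1640 with 5% FBS and 2 mM L-glutamine, then treated for 48 h at 37 °C. Protein was measured by SRB staining with absorbance at 515 nm. Percentage growth was recorded, and inhibition percentage was calculated as 100 minus growth percentage.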

HCT-116 = assay: Cytotoxicity against human HCT116 cells assessed as cell growth at 10 uM; summary of the method: as §1
A549 = assay: Cytotoxicity against human A549 cells assessed as cell growth at 10 uM; summary of the method: as §1
MDA-MB-231 = assay: Cytotoxicity against human MDA-MB-231 cells assessed as cell growth at 10 uM
Summary of the method: (§2)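 NCI-60 screen: cells grown in RPMI 1640 with 5% FBS and 2 mM L-glutamine, plated at 5000–40,000 cells/well according to doubling time, and preincubated 24 h at 37 °C, 5% CO2. The single 10 µM dose (DMSO stock) was added, then incubated 48 h. Cells were TCA-fixed and stained with 0.4% SRB, read at 515 nm, and growth % calculated against time-zero and control plates.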

HOP-62 = assay: Cytotoxicity against human HOP62 cells assessed as cell growth at 10 uM; summary of the method: as §1
SK-MEL-5 = assay: Cytotoxicity against human SK-MEL-5 cells assessed as cell growth at 10 uM; summary of the method: as §2
K562 = assay: Cytotoxicity against human K562 cells assessed as cell growth at 10 uM; summary of the method: as §1
DU-145 = assay: Cytotoxicity against human DU145 cells assessed as cell growth at 10 uM; summary of the method: as §1
NCI-H460 = assay: Cytotoxicity against human NCI-H460 cells assessed as cell growth at 10 uM; summary of the method: as §2
MDA-MB-468 = assay: Cytotoxicity against human MDA-MB-468 cells assessed as cell growth at 10 uM; summary of the method: as §2
NCI-H522 = assay: Cytotoxicity against human NCI-H522 cells assessed as cell growth at 10 uM; summary of the method: as §2
SN12C = assay: Cytotoxicity against human SN12C cells assessed as cell growth at 10 uM; summary of the method: as §2
SK-MEL-2 = assay: Cytotoxicity against human SK-MEL-2 cells assessed as cell growth at 10 uM; summary of the method: as §2
OVCAR-8 = assay: Cytotoxicity against human OVCAR8 cells assessed as cell growth at 10 uM; summary of the method: as §2
CAKI-1 = assay: Cytotoxicity against human Caki1 cells assessed as cell growth at 10 uM; summary of the method: as §1
NCI-H23 = assay: Cytotoxicity against human NCI-H23 cells assessed as cell growth at 10 uM; summary of the method: as §2
OVCAR-5 = assay: Cytotoxicity against human OVCAR5 cells assessed as cell growth at 10 uM; summary of the method: as §2
NCI/ADR-RES = assay: Cytotoxicity against human NCI/ADR-RES cells assessed as cell growth at 10 uM; summary of the method: as §2
786-0 = assay: Cytotoxicity against human 786-0 cells assessed as cell growth at 10 uM; summary of the method: as §1
EKVX = assay: Cytotoxicity against human EKVX cells assessed as cell growth at 10 uM; summary of the method: as §1
MDA-MB-435 = assay: Cytotoxicity against human MDA-MB-435 cells assessed as cell growth at 10 uM; summary of the method: as §2
SF-268 = assay: Cytotoxicity against human SF268 cells assessed as cell growth at 10 uM; summary of the method: as §2
TK-10 = assay: Cytotoxicity against human TK10 cells assessed as cell growth at 10 uM; summary of the method: as §2
SK-MEL-28 = assay: Cytotoxicity against human SK-MEL-28 cells assessed as cell growth at 10 uM; summary of the method: as §2
MCF7 = assay: Cytotoxicity against human MCF7 cells assessed as cell growth at 10 uM; summary of the method: as §2
HL-60(TB) = assay: Cytotoxicity against human HL-60(TB) cells assessed as cell growth at 10 uM
Summary of the method: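 NCI 60-cell panel screen at a single concentration of 10 µM. Cells are grown in RPMI 1640 with 5% FBS and 2 mM L-glutamine and read by SRB protein staining at 515 nm. Percent growth is measured relative to time-zero and untreated controls; inhibition % is 100 minus growth %.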

Malme-3M = assay: Cytotoxicity against human MALME-3M cells assessed as cell growth at 10 uM; summary of the method: as §2
SR = assay: Cytotoxicity against human SR cells assessed as cell growth at 10 uM; summary of the method: as §2
SK-OV-3 = assay: Cytotoxicity against human SKOV3 cells assessed as cell growth at 10 uM; summary of the method: as §2
COLO 205 = assay: Cytotoxicity against human COLO205 cells assessed as cell growth at 10 uM; summary of the method: as §1
T47D = assay: Cytotoxicity against human T47D cells assessed as cell growth at 10 uM; summary of the method: as §2

Cc1cc(O)cc(-c2nn(CC#N)cc2-c2ccnc(-c3ccccc3)c2)c1
growth at 10 µM (ACHN): 74.4% | growth at 10 µM (HCT-116): 59.1% | growth at 10 µM (A549): 85.5% | growth at 10 µM (MDA-MB-231): 80.7% | growth at 10 µM (HOP-62): 92.7% | growth at 10 µM (SK-MEL-5): 75.4% | growth at 10 µM (K562): 71.5% | growth at 10 µM (DU-145): 103% | growth at 10 µM (NCI-H460): 93.3% | growth at 10 µM (MDA-MB-468): 61.8% | growth at 10 µM (NCI-H522): 57.2% | growth at 10 µM (SN12C): 77.6% | growth at 10 µM (SK-MEL-2): 86.1% | growth at 10 µM (OVCAR-8): 70.2% | growth at 10 µM (CAKI-1): 82.4% | growth at 10 µM (NCI-H23): 93.5% | growth at 10 µM (OVCAR-5): 93.2% | growth at 10 µM (NCI/ADR-RES): 66.7% | growth at 10 µM (786-0): 67% | growth at 10 µM (EKVX): 101% | growth at 10 µM (MDA-MB-435): 97.8% | growth at 10 µM (SF-268): 99.6% | growth at 10 µM (TK-10): 84.2% | growth at 10 µM (SK-MEL-28): 85.2% | growth at 10 µM (MCF7): 53.8% | growth at 10 µM (HL-60(TB)): 78.4% | growth at 10 µM (Malme-3M): 133% | growth at 10 µM (SR): 80.3% | growth at 10 µM (SK-OV-3): 84.6% | growth at 10 µM (COLO 205): 108% | growth at 10 µM (T47D): 59.2%
